Source: ChEMBL document CHEMBL3526116, “Toxicological evaluation of acyl glucuronides of nonsteroidal anti-inflammatory drugs using human embryonic kidney 293 cells stably expressing human UDP-glucuronosyltransferase and human hepatocytes” (Drug Metab Dispos, 2011)

How the values were obtained:
HEK293 [1] = assay: Cytotoxicity against HEK293 cells expressing UGT1A4 assessed as decrease in cell viability at 1 mM by MTT assay; assay type: ADME, cell-based; conditions: human, hek293, 1000 µM; TDE = time-dependent effect
HEK293 [2] = assay: Cytotoxicity against mock transfected HEK293 cells assessed as decrease in cell viability by measuring intracellular ATP content at 1 mM by CellTiter-Glo luminescent assay; assay type: cell-based; conditions: human, hek293, 1000 µM; TDE = time-dependent effect
Summary of the method: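 Mock-transfected HEK293 cells seeded at 2 x 10^4 cells/well in DMEM with 0.5% FBS, drug added at once and incubated 6, 12 or 24 h. Viability read either by WST-8 (CCK-8) formazan absorbance at 450 nm or by intracellular ATP luminescence (CellTiter-Glo), as percent of control cells; mean ± SD of triplicates. Final DMSO ≤0.1%.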

Hepatocyte [3] = assay: Cellular uptake in human hepatocytes at 1 mM measured at 6 hrs by LC-MS/MS analysis in presence of acyl glucuronidation inhibitor (-)-borneol; assay type: ADME, cell-based; conditions: 1000 µM
Summary of the method: (§1)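 Cryopreserved pooled human hepatocytes on collagen-coated wells, 2 × 10^5 cells/well in HCM medium with 0.5% FBS, preincubated 30 min with or without 1 mM (-)-borneol, then drug for 6 h; DMSO ≤0.2% final. Parent drug in cell fraction measured by LC-MS/MS after methanol/acetic acid extraction. Mean ± SD of triplicates.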

HEK293 [4] = assay: Cytotoxicity against HEK293 cells expressing UGT assessed as LDH leakage at 1 mM after 6 to 24 hrs by spectrophotometric analysis relative to total cell LDH level; assay type: ADME, cell-based; conditions: human, hek293, 1000 µM
Summary of the method: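 Stable UGT-expressing or mock HEK293 lines in DMEM with 0.5% FBS, 2 x 10^4 cells/well, drug for 6, 12 or 24 h. LDH released into medium read at 490 nm (690 nm reference); percentage calculated against maximum release from control cells lysed with 1% Triton X-100.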

Hepatocyte [5] = assay: Cytotoxicity against human hepatocytes assessed as decrease in cell viability by measuring intracellular ATP content at 1 mM measured at 6 hrs by CellTiter-Glo luminescent assay in absence of acyl glucuronidation inhibitor (-)-borneol; assay type: cell-based; conditions: 1000 µM
Summary of the method: (§2)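 Human hepatocytes (pooled, cryopreserved), 2 × 10^4 cells/well on collagen in HCM with 0.5% FBS and 10 nM estradiol; 30-min preincubation ± 1 mM (-)-borneol, then drug 6 h. Intracellular ATP measured by CellTiter-Glo luminescence, percent of control cells. Triplicates, mean ± SD.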

HEK293 [6] = assay: Cytotoxicity against HEK293 cells expressing UGT1A3 assessed as decrease in cell viability by measuring intracellular ATP content at 1 mM by CellTiter-Glo luminescent assay; assay type: ADME, cell-based; conditions: human, hek293, 1000 µM; TDE = time-dependent effect
Summary of the method: (§3)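 UGT1A3 or UGT1A4 stable HEK293 cells, 2 x 10^4 cells/well in 0.1 mL DMEM with 0.5% FBS, drug for 6, 12 or 24 h. Viability from intracellular ATP via CellTiter-Glo luminescence, expressed as percent of control cells. Mean ± SD of triplicates.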

HEK293 [7] = assay: Genotoxicity in HEK293 cells expressing UGT1A3 assessed as DNA strand breaks at 1 mM after 24 hrs by comet assay; assay type: toxicity, cell-based; conditions: human, hek293, 24 h, 1000 µM
Summary of the method: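 Alkaline comet assay: HEK/UGT1A3 cells seeded 24 h before, treated 24 h in DMEM with 0.5% FBS (vehicle 0.1% DMSO; MMS 0.1 mM positive control). Cells embedded in LMP agarose, lysed 1 h at 4°C at pH 10, unwound 30 min in NaOH/EDTA, electrophoresed 300 mA 20 min, ethidium-stained; tail moment scored on 150-180 comets over >3 experiments, median (IQR).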

HEK293 [8] = assay: Cytotoxicity against HEK293 cells expressing UGT1A3 assessed as decrease in cell viability at 1 mM by MTT assay; assay type: ADME, cell-based; conditions: human, hek293, 1000 µM; TDE = time-dependent effect
[9] = biological target: T1, UDP-glucuronosyltransferase 1A4 (Homo sapiens, UniProt P22310); assay: Activity of human UGT1A4 expressed in HEK293 cells assessed as enzyme-mediated ibuprofen acyl-beta-D-glucuronide formation at 1 mM measured at 24 hrs by LC-MS/MS analysis; assay type: ADME, cell-based; conditions: hek293, 24 h, 1000 µM
T1 sequence (P22310 whole entry): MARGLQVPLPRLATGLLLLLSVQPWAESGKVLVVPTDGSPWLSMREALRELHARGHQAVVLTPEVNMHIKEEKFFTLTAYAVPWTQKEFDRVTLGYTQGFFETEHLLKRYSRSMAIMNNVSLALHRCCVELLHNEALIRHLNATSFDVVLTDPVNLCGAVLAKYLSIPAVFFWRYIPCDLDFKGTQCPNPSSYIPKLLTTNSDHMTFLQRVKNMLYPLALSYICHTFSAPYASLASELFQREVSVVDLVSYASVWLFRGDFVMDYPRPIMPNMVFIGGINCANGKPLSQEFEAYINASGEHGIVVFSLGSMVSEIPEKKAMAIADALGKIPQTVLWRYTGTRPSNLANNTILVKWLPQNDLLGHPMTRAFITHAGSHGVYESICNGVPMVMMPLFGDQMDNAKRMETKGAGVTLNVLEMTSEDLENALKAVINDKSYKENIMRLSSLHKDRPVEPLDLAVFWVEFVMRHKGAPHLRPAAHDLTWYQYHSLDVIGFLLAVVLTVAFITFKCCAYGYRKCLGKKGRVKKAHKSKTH
Summary of the method: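 HEK293 stably expressing human UGT1A4, 2 x 10^5 cells/well in DMEM with 0.5% FBS, drug exposure 6–24 h, DMSO ≤0.1% final. Acyl glucuronide in cell fraction and medium measured by LC-MS/MS after methanol/acetic acid (100:1) precipitation and centrifugation. Triplicate determinations.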

Hepatocyte [10] = assay: Cytotoxicity against human hepatocytes assessed as decrease in cell viability by measuring intracellular ATP content at 1 mM measured at 6 hrs by CellTiter-Glo luminescent assay in presence of acyl glucuronidation inhibitor (-)-borneol; assay type: cell-based; conditions: 1000 µM; summary of the method: as §2
Hepatocyte [11] = assay: Cellular uptake in human hepatocytes at 1 mM measured at 6 hrs by LC-MS/MS analysis in absence of acyl glucuronidation inhibitor (-)-borneol; assay type: ADME, cell-based; conditions: 1000 µM; summary of the method: as §1
HEK293 [12] = assay: Cytotoxicity against mock transfected HEK293 cells assessed as decrease in cell viability at 1 mM by MTT assay; assay type: cell-based; conditions: human, hek293, 1000 µM; TDE = time-dependent effect
HEK293 [13] = assay: Cytotoxicity against HEK293 cells expressing UGT1A4 assessed as decrease in cell viability by measuring intracellular ATP content at 1 mM by CellTiter-Glo luminescent assay; assay type: ADME, cell-based; conditions: human, hek293, 1000 µM; TDE = time-dependent effect; summary of the method: as §3
[14] = biological target: T2, UDP-glucuronosyltransferase 1A3 (Homo sapiens, UniProt P35503); assay: Activity of human UGT1A3 expressed in HEK293 cells assessed as enzyme-mediated ibuprofen acyl-beta-D-glucuronide formation at 1 mM measured at 24 hrs by LC-MS/MS analysis; assay type: ADME, cell-based; conditions: hek293, 24 h, 1000 µM
T2 sequence (P35503 whole entry): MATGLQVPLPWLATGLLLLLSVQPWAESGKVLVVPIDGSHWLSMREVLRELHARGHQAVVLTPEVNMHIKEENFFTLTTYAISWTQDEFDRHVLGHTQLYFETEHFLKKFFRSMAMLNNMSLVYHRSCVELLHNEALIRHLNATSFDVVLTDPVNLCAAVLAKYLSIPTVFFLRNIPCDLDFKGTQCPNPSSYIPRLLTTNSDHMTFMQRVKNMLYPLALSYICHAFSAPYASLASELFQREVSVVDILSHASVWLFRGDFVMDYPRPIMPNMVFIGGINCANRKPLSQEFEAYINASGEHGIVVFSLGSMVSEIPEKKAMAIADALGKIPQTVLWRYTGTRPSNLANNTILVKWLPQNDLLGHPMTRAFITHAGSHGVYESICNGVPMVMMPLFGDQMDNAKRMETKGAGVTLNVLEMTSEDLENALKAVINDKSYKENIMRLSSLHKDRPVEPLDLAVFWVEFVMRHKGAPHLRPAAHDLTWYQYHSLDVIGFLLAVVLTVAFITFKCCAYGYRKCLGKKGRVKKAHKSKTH
Summary of the method: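 HEK293 stably expressing human UGT1A3 (G418-selected), 2 x 10^5 cells/well in 1 mL DMEM with 0.5% FBS, exposed immediately to drug for 6, 12 or 24 h; DMSO ≤0.1% final. Cells and medium separated by centrifugation, cell fraction resuspended in PBS; aliquots mixed 1:1 with methanol/acetic acid (100:1), spun, supernatant analysed by LC-MS/MS. Triplicate determinations, mean ± SD.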

HEK293 [15] = assay: Cytotoxicity against HEK293 cells expressing UGT assessed as decrease in cell viability at 1 mM measured up to 72 hrs by MTT assay; assay type: ADME, cell-based; conditions: human, hek293, 72 h, 1000 µM
Summary of the method: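 Mock and UGT1A3/UGT1A4 stable HEK293 cells given drug for up to 72 h; viability measured by WST-8-based MTT assay.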

Hepatocyte [16] = assay: Cytotoxicity against human hepatocytes assessed as decrease in cell viability at 1 mM measured at 6 hrs […] in presence of acyl glucuronidation inhibitor (-)-borneol; assay type: cell-based; conditions: 1000 µM

CC(C)Cc1ccc(C(C)C(=O)O)cc1 (stereo unspecified) [IBUPROFEN]
Activity (HEK293 [1]): tde | Activity (HEK293 [2]): tde | Drug uptake (Hepatocyte [3]): Active | Activity (HEK293 [4]): < 5.4% | Activity (Hepatocyte [5]): Toxic | Activity (HEK293 [6]): tde | Activity (HEK293 [7]): Non-toxic | Activity (HEK293 [8]): tde | Drug metabolism [9]: metabolite_not_detected | Activity (Hepatocyte [10]): Toxic | Drug uptake (Hepatocyte [11]): Active | Activity (HEK293 [12]): tde | Activity (HEK293 [13]): tde | Drug metabolism [14]: metabolite_detected | Activity (HEK293 [15]): Non-toxic | Activity (Hepatocyte [16]): Toxic
